Values after ≈ are worked out from the molar mass of the structure shown.
How the values were obtained:
Acinetobacter baumannii [1] = test: Antibacterial activity against panel of 198 clinical isolates Acinetobacter baumannii assessed as inhibition of bacterial growth by microdilution method; format: functional
Acinetobacter baumannii [2] = test: Antibacterial activity against 98 member subset of carbapenem resistant Acinetobacter baumannii assessed as assessed as inhibition of bacterial growth by microdilution method; format: functional
How it was run: (§1)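 Broth microdilution in Chelex-treated, iron-depleted cation-adjusted Mueller-Hinton broth, following the protocol used for siderophore-containing antibiotics; inoculum lowered to 6 × 10^4 cfu/mL; MIC read as growth inhibition, in μg/mL.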

Acinetobacter baumannii [3] = test: Antibacterial activity against carbapenem resistant Acinetobacter baumannii isolate PR-325 assessed as bacterial growth inhibition by microdilution method; format: functional; how it was run: as §1
Acinetobacter baumannii [4] = test: Antibacterial activity against carbapenem susceptible Acinetobacter baumannii isolate PR-340 assessed as bacterial growth inhibition by microdilution method; format: functional
How it was run: (§2)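 Broth microdilution MIC in iron-depleted (Chelex resin-treated) cation-adjusted Mueller-Hinton broth, following the protocol used for siderophore-containing antibiotics. Inoculum was lowered to 6 × 10^4 cfu/mL.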

Acinetobacter baumannii [5] = test: Antibacterial activity against carbapenem resistant Acinetobacter baumannii isolate PR-345 assessed as bacterial growth inhibition by microdilution method; format: functional; how it was run: as §1
Acinetobacter baumannii [6] = test: Antibacterial activity against carbapenem resistant Acinetobacter baumannii isolate PR-351 assessed as bacterial growth inhibition by microdilution method; format: functional; how it was run: as §1
Acinetobacter baumannii [7] = test: Antibacterial activity against carbapenem resistant Acinetobacter baumannii isolate PR-384 assessed as bacterial growth inhibition by microdilution method; format: functional; how it was run: as §1
Acinetobacter baumannii [8] = test: Antibacterial activity against carbapenem resistant Acinetobacter baumannii isolate PR-482 assessed as bacterial growth inhibition by microdilution method; format: functional; how it was run: as §1
[9] = Antibacterial activity against carbapenem susceptible Acinetobacter nosocomialis isolate PR-412 assessed as bacterial growth inhibition by microdilution method; format: functional; how it was run: as §2
Acinetobacter baumannii [10] = test: Antibacterial activity against carbapenem susceptible Acinetobacter baumannii isolate PR-434 assessed as bacterial growth inhibition by microdilution method; format: functional; how it was run: as §2
Acinetobacter baumannii [11] = test: Antibacterial activity against carbapenem susceptible Acinetobacter baumannii isolate PR-452 assessed as bacterial growth inhibition by microdilution method; format: functional; how it was run: as §2
Acinetobacter baumannii [12] = test: Antibacterial activity against carbapenem susceptible Acinetobacter baumannii isolate PR-464 assessed as bacterial growth inhibition by microdilution method; format: functional; how it was run: as §2
Acinetobacter baumannii [13] = test: Antibacterial activity against carbapenem resistant Acinetobacter baumannii isolate PR-342 assessed as inhibition of bacterial growth at 1:1 compound to sulbactam concentration by microdilution method; format: functional
How it was run: (§3)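 Iron-depleted (Chelex-treated) cation-adjusted Mueller-Hinton broth microdilution; inoculum 6 × 10^4 cfu/mL. Test agent and sulbactam mixed 1:1 by mass and serially 2-fold diluted together. MIC in μg/mL.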

Acinetobacter baumannii [14] = test: Antibacterial activity against carbapenem resistant Acinetobacter baumannii isolate PR-345 assessed as inhibition of bacterial growth at 1:1 compound to sulbactam concentration by microdilution method; format: functional; how it was run: as §3
Acinetobacter baumannii [15] = test: Antibacterial activity against carbapenem resistant Acinetobacter baumannii isolate PR-351 assessed as inhibition of bacterial growth at 1:1 compound to sulbactam concentration by microdilution method; format: functional; how it was run: as §3
Acinetobacter baumannii [16] = test: Antibacterial activity against carbapenem resistant Acinetobacter baumannii isolate PR-401 assessed as inhibition of bacterial growth at 1:1 compound to sulbactam concentration by microdilution method; format: functional; how it was run: as §3
Acinetobacter baumannii [17] = test: Antibacterial activity against carbapenem resistant Acinetobacter baumannii isolate PR-482 assessed as inhibition of bacterial growth at 1:1 compound to sulbactam concentration by microdilution method; format: functional; how it was run: as §3
[18] = Antibacterial activity against carbapenem susceptible Acinetobacter nosocomialis isolate PR-365 assessed as inhibition of bacterial growth at 1:1 compound to sulbactam concentration by microdilution method; format: functional
How it was run: (§4)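 Broth microdilution MIC in Chelex-treated, iron-depleted cation-adjusted Mueller-Hinton broth, inoculum 6 × 10^4 cfu/mL. Compound and sulbactam combined 1:1 by mass in a 2-fold dilution series.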

Acinetobacter baumannii [19] = test: Antibacterial activity against carbapenem susceptible Acinetobacter baumannii isolate PR-434 assessed as inhibition of bacterial growth at 1:1 compound to sulbactam concentration by microdilution method; format: functional; how it was run: as §4
Acinetobacter baumannii [20] = test: Antibacterial activity against carbapenem susceptible Acinetobacter baumannii isolate PR-452 assessed as inhibition of bacterial growth at 1:1 compound to sulbactam concentration by microdilution method; format: functional; how it was run: as §2
Acinetobacter baumannii [21] = test: Antibacterial activity against carbapenem resistant Acinetobacter baumannii isolate PR-319 assessed as inhibition of bacterial growth in presence of 20 ug/ml sulbactam by microdilution method; format: functional; details: dose 20 µg/ml
Acinetobacter baumannii [22] = test: Antibacterial activity against carbapenem susceptible Acinetobacter baumannii isolate PR-434 assessed as inhibition of bacterial growth in presence of 20 ug/ml sulbactam by microdilution method; format: functional; details: dose 20 µg/ml
How it was run: (§5)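 MIC by broth microdilution using iron-depleted (Chelex-treated) cation-adjusted Mueller-Hinton broth and 6 × 10^4 cfu/mL inoculum. Compound serially diluted with sulbactam held constant at 20 μg/mL.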

Acinetobacter baumannii [23] = test: Antibacterial activity against carbapenem susceptible Acinetobacter baumannii isolate PR-452 assessed as inhibition of bacterial growth in presence of 20 ug/ml sulbactam by microdilution method; format: functional; details: dose 20 µg/ml; how it was run: as §5
Acinetobacter baumannii [24] = test: Antibacterial activity against carbapenem susceptible Acinetobacter baumannii isolate PR-464 assessed as inhibition of bacterial growth in presence of 20 ug/ml sulbactam by microdilution method; format: functional; details: dose 20 µg/ml; how it was run: as §5
[25] = Metabolic stability in human microsomes assessed as half life; format: ADME, Microsome
PDE3A = PDE3A (Homo sapiens, UniProt Q14432); test: Inhibition of PDE3A (unknown origin) at 30 uM
PDE3A, sequence (Q14432 whole entry): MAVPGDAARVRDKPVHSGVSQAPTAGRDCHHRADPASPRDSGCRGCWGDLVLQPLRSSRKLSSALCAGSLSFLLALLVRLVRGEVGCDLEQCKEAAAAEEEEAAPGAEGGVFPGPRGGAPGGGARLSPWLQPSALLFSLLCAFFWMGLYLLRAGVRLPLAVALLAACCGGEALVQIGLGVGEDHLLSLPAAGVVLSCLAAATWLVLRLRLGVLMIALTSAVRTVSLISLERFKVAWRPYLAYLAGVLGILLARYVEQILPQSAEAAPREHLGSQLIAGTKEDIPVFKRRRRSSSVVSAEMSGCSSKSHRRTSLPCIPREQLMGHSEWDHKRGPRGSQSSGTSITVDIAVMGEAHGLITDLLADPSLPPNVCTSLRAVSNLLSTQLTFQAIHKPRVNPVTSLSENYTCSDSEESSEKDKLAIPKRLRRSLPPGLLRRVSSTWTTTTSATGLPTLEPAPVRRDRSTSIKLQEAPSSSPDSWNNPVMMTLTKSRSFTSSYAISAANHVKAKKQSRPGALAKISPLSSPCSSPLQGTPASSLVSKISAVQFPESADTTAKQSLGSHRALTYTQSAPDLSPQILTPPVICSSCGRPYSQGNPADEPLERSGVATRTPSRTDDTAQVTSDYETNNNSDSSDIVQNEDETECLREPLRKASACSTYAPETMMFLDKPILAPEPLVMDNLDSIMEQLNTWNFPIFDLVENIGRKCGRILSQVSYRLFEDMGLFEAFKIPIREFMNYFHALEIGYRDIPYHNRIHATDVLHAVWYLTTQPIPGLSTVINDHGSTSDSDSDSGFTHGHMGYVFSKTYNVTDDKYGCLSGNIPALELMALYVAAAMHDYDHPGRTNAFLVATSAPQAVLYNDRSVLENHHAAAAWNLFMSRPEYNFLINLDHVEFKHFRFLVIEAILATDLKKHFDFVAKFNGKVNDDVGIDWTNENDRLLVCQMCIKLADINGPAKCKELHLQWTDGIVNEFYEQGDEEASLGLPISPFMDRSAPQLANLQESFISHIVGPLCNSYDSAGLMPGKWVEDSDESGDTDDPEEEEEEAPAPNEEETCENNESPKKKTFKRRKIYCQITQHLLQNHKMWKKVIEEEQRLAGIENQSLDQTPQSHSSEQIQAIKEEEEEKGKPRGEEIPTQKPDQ

Pseudomonas aeruginosa [26] = test: Antibacterial activity against wild type Pseudomonas aeruginosa isolate PR-672 assessed as inhibition of bacterial growth by microdilution method; format: functional; how it was run: as §2
Pseudomonas aeruginosa [27] = test: Antibacterial activity against Pseudomonas aeruginosa isolate PR-627 leucine at 533 residue assessed as inhibition of bacterial growth by microdilution method; format: functional; how it was run: as §1
Pseudomonas aeruginosa [28] = test: Antibacterial activity against wild type Pseudomonas aeruginosa isolate PR-668 leucine at 533 residue assessed as inhibition of bacterial growth by microdilution method; format: functional; how it was run: as §2
Pseudomonas aeruginosa [29] = test: Antibacterial activity against wild type Pseudomonas aeruginosa isolate PR-680 leucine at 533 residue assessed as inhibition of bacterial growth by microdilution method; format: functional; how it was run: as §2
[30] = Plasma concentration in SC dosed CD-1 mouse treated four times at 6 hrs interval measured after 0.167 hrs; format: ADME, organism-based
How it was run: (§6)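 CD-1 mice dosed SC at 50 mg/kg. Plasma sampled at 0.167 to 24 h, three individual mice per time point, reported as mean and SD in ng/mL.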

[31] = Plasma concentration in SC dosed CD-1 mouse treated four times at 6 hrs interval measured after 2 hrs; format: ADME, organism-based; how it was run: as §6
[32] = Plasma concentration in SC dosed CD-1 mouse treated four times at 6 hrs interval measured after 4 hrs; format: ADME, organism-based; how it was run: as §6
[33] = Plasma concentration in SC dosed CD-1 mouse treated four times at 6 hrs interval measured after 8 hrs; format: ADME, organism-based; how it was run: as §6
[34] = Plasma concentration in SC dosed CD-1 mouse treated four times at 6 hrs interval measured after 24 hrs; format: ADME, organism-based; how it was run: as §6
Acinetobacter baumannii [35] = test: Antibacterial activity against carbapenem susceptible Acinetobacter baumannii isolate PR-340 assessed as inhibition of bacterial growth in presence of 20 ug/ml sulbactam by microdilution method
Acinetobacter baumannii [36] = test: Antibacterial activity against carbapenem susceptible Acinetobacter baumannii isolate PR-340 assessed as inhibition of bacterial growth at 1:1 compound to sulbactam concentration by microdilution method

For `CC(C)(O/N=C(\C(=O)N[C@H]1CN2CC(C(=O)NCCN3C(=O)c4cc(O)c(O)cc4C3=O)=C(C(=O)O)N2C1=O)c1nc(N)sc1Cl)C(=O)O`, the MIC50 (Acinetobacter baumannii [1]) was 0.5 µg/mL (≈ 0.693 µM), the MIC90 (Acinetobacter baumannii [1]) was > 16 µg/mL and the MIC90 (Acinetobacter baumannii [2]) was > 16 µg/mL. For the same compound, the MIC (Acinetobacter baumannii [3]) was > 16 µg/mL, the MIC (Acinetobacter baumannii [4]) was > 16 µg/mL and the MIC (Acinetobacter baumannii [5]) was > 16 µg/mL. For the same compound, the MIC (Acinetobacter baumannii [6]) was > 16 µg/mL, the MIC (Acinetobacter baumannii [7]) was > 16 µg/mL and the MIC (Acinetobacter baumannii [8]) was > 16 µg/mL. For the same compound, the MIC [9] was > 16 µg/mL, the MIC (Acinetobacter baumannii [10]) was > 16 µg/mL and the MIC (Acinetobacter baumannii [11]) was > 16 µg/mL. For the same compound, the MIC (Acinetobacter baumannii [12]) was > 16 µg/mL, the MIC (Acinetobacter baumannii [13]) was > 16 µg/mL and the MIC (Acinetobacter baumannii [14]) was 16 µg/mL. For the same compound, the MIC (Acinetobacter baumannii [15]) was 16 µg/mL, the MIC (Acinetobacter baumannii [16]) was 8 µg/mL and the MIC (Acinetobacter baumannii [17]) was > 16 µg/mL. The MIC [18] was ≤ 0.25 µg/mL, the MIC (Acinetobacter baumannii [19]) was 2 µg/mL and the MIC (Acinetobacter baumannii [20]) was ≤ 0.25 µg/mL. The MIC (Acinetobacter baumannii [21]) was 0.5 µg/mL, the MIC (Acinetobacter baumannii [22]) was ≤ 0.25 µg/mL and the MIC (Acinetobacter baumannii [23]) was ≤ 0.25 µg/mL. The MIC (Acinetobacter baumannii [24]) was ≤ 0.25 µg/mL, the t1/2 [25] was > 1 h and the inhibition at 30 µM (PDE3A) was > 50%. For the same compound, the MIC (Pseudomonas aeruginosa [26]) was ≤ 0.25 µg/mL, the MIC (Pseudomonas aeruginosa [27]) was > 16 µg/mL and the MIC (Pseudomonas aeruginosa [28]) was > 16 µg/mL. For the same compound, the MIC (Pseudomonas aeruginosa [29]) was > 16 µg/mL, the concentration at 0.167 h [30] was 47400 ng/mL and the concentration at 2 h [31] was 3070 ng/mL. The concentration at 4 h [32] was 1340 ng/mL, the concentration at 8 h [33] was 1200 ng/mL and the concentration at 24 h [34] was 601 ng/mL. For the same compound, the MIC (Acinetobacter baumannii [35]) was ≤ 0.25 µg/mL and the MIC (Acinetobacter baumannii [36]) was 1 µg/mL.

From ChEMBL document CHEMBL4842318, “A γ-lactam siderophore antibiotic effective against multidrug-resistant Pseudomonas aeruginosa, Klebsiella pneumoniae, and Acinetobacter spp” (Eur J Med Chem, 2021)
